Test results: ChEMBL document CHEMBL2146424, “Synthesis and structure-activity relationship of a novel class of 15-membered macrolide antibiotics known as '11a-azalides'” (2012)
In brackets after ≈: the same amount, converted by molar mass.

Tests used:
Streptococcus pneumoniae [1] = assay: Antibacterial activity against erythromycin-susceptible Streptococcus pneumoniae ATCC 49619 by broth microdilution method; assay type: functional
Outline: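 MIC read by broth microdilution following CLSI guidelines for S. pneumoniae; clarithromycin run alongside as comparator in all assays.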

Streptococcus pneumoniae [2] = assay: Antibacterial activity against MLSB-resistant Streptococcus pneumoniae 205 by broth microdilution method; assay type: functional
Outline: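 MIC measured by broth microdilution following CLSI guidelines for S. pneumoniae; erythromycin-susceptible and erythromycin-resistant pneumococcal strains tested, with clarithromycin as comparator in every run.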

Compound	MIC (Streptococcus pneumoniae [1]) [µg/mL]	MIC (Streptococcus pneumoniae [2]) [µg/mL]
CO[C@]1(C)C[C@@H](C)[C@H](O)[C@H](C)CN(C)C[C@H](CCOCc2ccccc2)OC(=O)[C@H](C)[C@@H](O[C@H]2C[C@@](C)(OC)[C@@H](O)[C@H](C)O2)[C@H](C)[C@H]1O[C@@H]1O[C@H](C)C[C@H](N(C)C)[C@H]1O	0.12 (≈ 0.143 µM)	128 (≈ 153 µM)
CO[C@]1(C)C[C@H](O[C@H]2[C@H](C)[C@@H](O[C@@H]3O[C@H](C)C[C@H](N(C)C)[C@H]3O)[C@](C)(O)C[C@@H](C)[C@H](N)[C@H](C)CN(C)C[C@H](COCc3ccccc3)OC(=O)[C@@H]2C)O[C@@H](C)[C@@H]1O	0.12 (≈ 0.148 µM)	> 128
CO[C@]1(C)C[C@@H](C)[C@H](O)[C@H](C)CN(C)C[C@H](COc2ccccc2-c2ccccc2)OC(=O)[C@H](C)[C@@H](O[C@H]2C[C@@](C)(OC)[C@@H](O)[C@H](C)O2)[C@H](C)[C@H]1O[C@@H]1O[C@H](C)C[C@H](N(C)C)[C@H]1O	0.5 (≈ 0.564 µM)	16 (≈ 18 µM)
CO[C@]1(C)C[C@@H](C)[C@H](O)[C@H](C)CN(C)[C@@H](CN)COC(=O)[C@H](C)[C@@H](O[C@H]2C[C@@](C)(OC)[C@@H](O)[C@H](C)O2)[C@H](C)[C@H]1O[C@@H]1O[C@H](C)C[C@H](N(C)C)[C@H]1O	64 (≈ 87.2 µM)	> 128
CO[C@]1(C)C[C@@H](C)[C@H](O)[C@H](C)CN(C)[C@@H](CCOCc2ccccc2)COC(=O)[C@H](C)[C@@H](O[C@H]2C[C@@](C)(OC)[C@@H](O)[C@H](C)O2)[C@H](C)[C@H]1O[C@@H]1O[C@H](C)C[C@H](N(C)C)[C@H]1O	1 (≈ 1.19 µM)	64 (≈ 76.3 µM)
CO[C@]1(C)C[C@H](O[C@H]2[C@H](C)[C@@H](O[C@@H]3O[C@H](C)C[C@H](N(C)C)[C@H]3O)[C@](C)(O)C[C@@H](C)[C@H](N)[C@H](C)CN(C)CCOC(=O)[C@@H]2C)O[C@@H](C)[C@@H]1O	2 (≈ 2.9 µM)	> 128
CO[C@]1(C)C[C@@H](C)[C@H](O)[C@H](C)CN(C)C[C@H](COc2ccc(-c3ccccc3)cc2)OC(=O)[C@H](C)[C@@H](O[C@H]2C[C@@](C)(OC)[C@@H](O)[C@H](C)O2)[C@H](C)[C@H]1O[C@@H]1O[C@H](C)C[C@H](N(C)C)[C@H]1O	1 (≈ 1.13 µM)	8 (≈ 9.02 µM)
CO[C@]1(C)C[C@@H](C)[C@H](O)[C@H](C)CN(C)C[C@H](COc2ccc(-c3ccccn3)cc2)OC(=O)[C@H](C)[C@@H](O[C@H]2C[C@@](C)(OC)[C@@H](O)[C@H](C)O2)[C@H](C)[C@H]1O[C@@H]1O[C@H](C)C[C@H](N(C)C)[C@H]1O	0.25 (≈ 0.281 µM)	16 (≈ 18 µM)
CO[C@]1(C)C[C@@H](C)[C@H](O)[C@H](C)CN(C)CCOC(=O)C(C)C(=O)[C@H](C)[C@H]1O[C@@H]1O[C@H](C)C[C@H](N(C)C)[C@H]1O (mixture of isomers)	> 128	> 128
CCN(CCNC(=O)O[C@H]1[C@H](C)O[C@@H](O[C@H]2[C@H](C)[C@@H](O[C@@H]3O[C@H](C)C[C@H](N(C)C)[C@H]3O)[C@](C)(O)C[C@@H](C)[C@H](N)[C@H](C)CN(C)C[C@H](COCc3ccccc3)OC(=O)[C@@H]2C)C[C@@]1(C)OC)[C@@H](C)c1ccccc1OC	0.12 (≈ 0.113 µM)	0.25 (≈ 0.236 µM)
CO[C@]1(C)C[C@@H](C)[C@H](O)[C@H](C)CN(C)C[C@H](COc2ccccc2)OC(=O)[C@H](C)[C@@H](O[C@H]2C[C@@](C)(OC)[C@@H](O)[C@H](C)O2)[C@H](C)[C@H]1O[C@@H]1O[C@H](C)C[C@H](N(C)C)[C@H]1O	0.25 (≈ 0.308 µM)	32 (≈ 39.5 µM)
CO[C@]1(C)C[C@@H](C)[C@H](O)[C@H](C)CN(C)C[C@H](c2ccccc2)OC(=O)[C@H](C)[C@@H](O[C@H]2C[C@@](C)(OC)[C@@H](O)[C@H](C)O2)[C@H](C)[C@H]1O[C@@H]1O[C@H](C)C[C@H](N(C)C)[C@H]1O	0.5 (≈ 0.64 µM)	> 128
CC[C@H]1OC(=O)[C@H](C)C(=O)[C@H](C)[C@@H](O[C@@H]2O[C@H](C)C[C@H](N(C)C)[C@H]2O)[C@](C)(OC)C[C@@H](C)C(=O)[C@H](C)[C@H]2N(CCCCn3cnc(-c4cccnc4)c3)C(=O)O[C@]12C [TELITHROMYCIN]	4 (≈ 4.93 µM)	> 128
CO[C@]1(C)C[C@@H](C)[C@H](O)[C@H](C)CN(C)[C@H](COCc2ccccc2)COC(=O)[C@H](C)[C@@H](O[C@H]2C[C@@](C)(OC)[C@@H](O)[C@H](C)O2)[C@H](C)[C@H]1O[C@@H]1O[C@H](C)C[C@H](N(C)C)[C@H]1O	4 (≈ 4.85 µM)	64 (≈ 77.6 µM)
CCN(CCNC(=O)O[C@H]1[C@H](C)O[C@@H](O[C@H]2[C@H](C)[C@@H](O[C@@H]3O[C@H](C)C[C@H](N(C)C)[C@H]3O)[C@](C)(O)C[C@@H](C)[C@H](N)[C@H](C)CN(C)CCOC(=O)[C@@H]2C)C[C@@]1(C)OC)[C@@H](C)c1ccccc1OC	0.12 (≈ 0.128 µM)	0.5 (≈ 0.533 µM)
CO[C@]1(C)C[C@@H](C)[C@H](O)[C@H](C)CN(C)C[C@H](COc2ccc(-c3cccnc3)cc2)OC(=O)[C@H](C)[C@@H](O[C@H]2C[C@@](C)(OC)[C@@H](O)[C@H](C)O2)[C@H](C)[C@H]1O[C@@H]1O[C@H](C)C[C@H](N(C)C)[C@H]1O	0.5 (≈ 0.563 µM)	64 (≈ 72.1 µM)
CO[C@]1(C)C[C@@H](C)[C@H](O)[C@H](C)CN(C)C[C@@H](COCc2ccccc2)OC(=O)[C@H](C)[C@@H](O[C@H]2C[C@@](C)(OC)[C@@H](O)[C@H](C)O2)[C@H](C)[C@H]1O[C@@H]1O[C@H](C)C[C@H](N(C)C)[C@H]1O	1 (≈ 1.21 µM)	64 (≈ 77.6 µM)
CO[C@]1(C)C[C@@H](C)[C@H](O)[C@H](C)CN(C)C[C@H](COc2cccc(-c3ccccc3)c2)OC(=O)[C@H](C)[C@@H](O[C@H]2C[C@@](C)(OC)[C@@H](O)[C@H](C)O2)[C@H](C)[C@H]1O[C@@H]1O[C@H](C)C[C@H](N(C)C)[C@H]1O	1 (≈ 1.13 µM)	16 (≈ 18 µM)
CO[C@]1(C)C[C@@H](C)[C@H](O)[C@H](C)CN(C)CCOC(=O)[C@H](C)[C@@H](O[C@H]2C[C@@](C)(OC)[C@@H](O)[C@H](C)O2)[C@H](C)[C@H]1O[C@@H]1O[C@H](C)C[C@H](N(C)C)[C@H]1O	2 (≈ 2.84 µM)	> 128
CCN(CC)C[C@H]1COC(=O)[C@H](C)[C@@H](O[C@H]2C[C@@](C)(OC)[C@@H](O)[C@H](C)O2)[C@H](C)[C@@H](O[C@@H]2O[C@H](C)C[C@H](N(C)C)[C@H]2O)[C@](C)(OC)C[C@@H](C)[C@H](O)[C@H](C)CN1C	128 (≈ 162 µM)	> 128
CO[C@]1(C)C[C@@H](C)[C@H](O)[C@H](C)CN(C)C[C@H](COCc2ccccc2)OC(=O)[C@H](C)[C@@H](O[C@H]2C[C@@](C)(OC)[C@@H](O)[C@H](C)O2)[C@H](C)[C@H]1O[C@@H]1O[C@H](C)C[C@H](N(C)C)[C@H]1O	0.06 (≈ 0.0727 µM)	128 (≈ 155 µM)
CO[C@]1(C)C[C@@H](C)[C@H](O)[C@H](C)CN(C)[C@@H](COCc2ccccc2)COC(=O)[C@H](C)[C@@H](O[C@H]2C[C@@](C)(OC)[C@@H](O)[C@H](C)O2)[C@H](C)[C@H]1O[C@@H]1O[C@H](C)C[C@H](N(C)C)[C@H]1O	1 (≈ 1.21 µM)	64 (≈ 77.6 µM)
CC[C@H]1OC(=O)[C@H](C)[C@@H](O[C@H]2C[C@@](C)(OC)[C@@H](O)[C@H](C)O2)[C@H](C)[C@@H](O[C@@H]2O[C@H](C)C[C@H](N(C)C)[C@H]2O)[C@](C)(OC)C[C@@H](C)C(=O)[C@H](C)[C@@H](O)[C@]1(C)O [CLARITHROMYCIN]	0.03 (≈ 0.0401 µM)	> 128
CO[C@]1(C)C[C@@H](C)C(=O)[C@H](C)CN(C)CCOC(=O)[C@H](C)[C@@H](O[C@H]2C[C@@](C)(OC)[C@@H](O)[C@H](C)O2)[C@H](C)[C@H]1O[C@@H]1O[C@H](C)C[C@H](N(C)C)[C@H]1O	32 (≈ 45.5 µM)	> 128
